Article PMC5575935 (Journal of the American Chemical Society, 2017)
Where a chain is given by its changes, count along the chain named.

Tests used:
[1] = target: T1, MAP2K6 (Homo sapiens, UniProt P52564); test: Z′-LYTE kinase inhibition assay; format: biochemical; conditions: nonelectrophilic analogs relative to EA
T1 sequence (P52564 1-334): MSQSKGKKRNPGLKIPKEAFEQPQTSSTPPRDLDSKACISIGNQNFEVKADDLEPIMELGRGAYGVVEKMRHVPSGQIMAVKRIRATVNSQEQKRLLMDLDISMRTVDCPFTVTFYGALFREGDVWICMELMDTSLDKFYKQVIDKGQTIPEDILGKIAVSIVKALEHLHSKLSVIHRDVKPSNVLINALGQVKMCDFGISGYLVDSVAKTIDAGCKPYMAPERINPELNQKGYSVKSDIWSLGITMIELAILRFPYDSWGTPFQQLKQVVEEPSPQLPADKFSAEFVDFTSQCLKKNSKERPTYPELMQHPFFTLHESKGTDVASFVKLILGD

[2] = target: T2, GSK3α (Homo sapiens, UniProt P49840); test: Z′-LYTE kinase inhibition assay; format: biochemical; conditions: non-DNA tagged ligand
T2 sequence (P49840 whole entry): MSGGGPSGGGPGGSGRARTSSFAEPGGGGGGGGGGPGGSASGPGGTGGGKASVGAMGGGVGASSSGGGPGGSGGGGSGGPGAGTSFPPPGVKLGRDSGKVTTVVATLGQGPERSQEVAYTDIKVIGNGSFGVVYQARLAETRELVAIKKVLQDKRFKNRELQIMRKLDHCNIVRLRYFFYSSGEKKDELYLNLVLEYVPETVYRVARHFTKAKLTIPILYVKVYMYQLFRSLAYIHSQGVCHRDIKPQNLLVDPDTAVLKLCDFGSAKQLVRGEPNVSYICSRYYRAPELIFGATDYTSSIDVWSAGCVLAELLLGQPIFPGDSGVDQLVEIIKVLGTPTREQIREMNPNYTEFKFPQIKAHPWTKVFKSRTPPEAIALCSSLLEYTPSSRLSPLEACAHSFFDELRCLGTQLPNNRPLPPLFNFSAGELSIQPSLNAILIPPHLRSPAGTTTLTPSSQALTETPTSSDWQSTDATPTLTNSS

[3] = target: T2, GSK3α; test: IDUP library × library selection, enrichment of ligand:protein barcodes; format: binding
Method in brief: (§1)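 Kinases were expressed as SNAP fusions by transient transfection of pDEST-SNAP-kinase vectors into HEK293T cells. Each unpurified lysate was labelled with a 31-nt benzylguanine-linked oligonucleotide carrying a unique 6-nt barcode and a common 3′ 8-nt hybridization region. The pooled protein library was combined with 2 pmol of an equimolar library of 136 DNA-linked compounds. IDUP primer extension followed, and extended products encoding protein:ligand pairs were PCR-amplified for barcode enrichment.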

[4] = target: T3, C38A point mutant of MAP2K6EE (Homo sapiens, UniProt P52564, C38A/S207E/T211E); test: Z′-LYTE kinase activity after preincubation with EA and dialysis; format: biochemical; conditions: C38A MAP2K6EE preincubated with 100 µM EA, then dialyzed; vs DMSO
T3 sequence (P52564 1-334 C38A/S207E/T211E): T1 sequence (P52564 1-334) with C38A, S207E, T211E
Method in brief: (§2)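 The kinase, either MAP2K6EE (S207E/T211E) or its C38A variant, was incubated with 100 µM test compound or DMSO. It was then dialyzed to remove free compound. Z′-LYTE kinase activity was measured as a function of kinase concentration.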

[5] = target: T4, MAP2K6EE (constitutively active MAP2K6 mutant, S207E and T211E) (Homo sapiens, UniProt P52564, S207E/T211E); test: as above; format: biochemical; conditions: MAP2K6EE incubated with 100 µM EA, then dialyzed into EA-free buffer; vs DMSO
T4 sequence (P52564 1-334 S207E/T211E): T1 sequence (P52564 1-334) with S207E, T211E
Method in brief: as §2

[6] = target: T1, MAP2K6; test: IDUP library × library selection, enrichment of ligand:protein barcodes; format: binding
Method in brief: as §1

[7] = tested on: MAP2K6 and other MAP2Ks; test: LanthaScreen Eu binding assays on MAP2K family members; set-up: species or system human; conditions: LanthaScreen Eu assays and initial IDUP assay

CCC(C)C(=O)c1ccc(OCC(=O)O)c(Cl)c1Cl (centres unmarked) [dihydro-ethacrynic acid]
fold weaker inhibition of MAP2K6 than EA [1]: > 30 fold

O=C(O)COc1ccc(C(=O)c2cccs2)c(Cl)c1Cl [tienilic acid]
fold weaker inhibition of MAP2K6 than EA [1]: > 30 fold

Cl.Cn1cc(C2=C(c3c4n(c5ccccc35)CCC(CN)C4)C(=O)NC2=O)c2ccccc21 (centres unmarked) [bisX, bisindolylmaleimide X]
IC50 [2]: 115 nM
IDUP enrichment [3]: 4.7 fold

C=C(CC)C(=O)c1ccc(OCC(=O)O)c(Cl)c1Cl [EA, ethacrynic acid]
loss in inhibition potency [4]: ~ 3.3 fold
apparent loss of kinase activity [5]: 9 fold
IDUP enrichment [6]: 4.7 fold
affinity for MAP2K6 compared with other MAP2Ks [7]: higher affinity for MAP2K6 than other MAP2Ks
